In brackets after ≈: the same amount, converted by molar mass.
Columns and labels:
Staphylococcus aureus [1] = assay: Antibacterial activity against methicilin-resistant Staphylococcus aureus NRS 193 assessed as reduction in bacterial growth; assay type: functional
Outline: (§1)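 CLSI broth microdilution in cation-supplemented Mueller–Hinton broth II. Starter cultures were grown overnight at 37 °C with shaking from a single MHA colony, then diluted by OD600 to ~10^6 CFU/mL. Compounds came from 10 mg/mL DMSO stocks and were tested two-fold from 64 to 0.5 mg/L. Plates were incubated 37 °C for 18–24 h. MIC was taken as the lowest concentration with no visible growth. Three independent runs, each in duplicate.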

Staphylococcus aureus [2] = assay: Antibacterial activity against vancomycin-resistant Staphylococcus aureus VRS 4 assessed as reduction in bacterial growth; assay type: functional; outline: as §1
Enterococcus faecalis [3] = assay: Antibacterial activity against vancomycin-susceptible Enterococcus faecalis NR 31888 assessed as inhibition of bacterial growth incubated for 18 to 24 hrs by broth microdilution assay; assay type: functional; conditions: time 18-24 hrs
Outline: (§2)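 CLSI broth microdilution in cation-supplemented Mueller–Hinton broth II; overnight starter cultures (37 °C, shaking, 18–24 h) adjusted by OD600 to ~10^6 CFU/mL. Compounds dosed from DMSO stocks (10 mg/mL stock) as two-fold dilutions, 64–0.5 mg/L. Plates held 37 °C, 18–24 h. MIC = lowest concentration without visible growth. Three independent runs, each in duplicate.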

Staphylococcus aureus [4] = assay: Antibacterial activity against methicilin-resistant Staphylococcus aureus NRS 119 assessed as reduction in bacterial growth; assay type: functional; outline: as §1
Enterococcus faecium [5] = assay: Antibacterial activity against vancomycin-resistant Enterococcus faecium NR 31912 assessed as inhibition of bacterial growth
Enterococcus faecium [6] = assay: Antibacterial activity against vancomycin-resistant Enterococcus faecium NR 31903 assessed as inhibition of bacterial growth
Staphylococcus aureus [7] = assay: Bactericidal activity against Staphylococcus aureus ATCC 29213 incubated for 24 hrs by time-kill assay; assay type: functional, organism-based
Outline: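 Time-kill: S. aureus ATCC 29213 at ~10^6 CFU/mL in MHBII, exposed to 1× and 10× MIC, 37 °C with shaking for 24 h. Surviving CFU/mL plotted over time; mean of replicate experiments in duplicate.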

Enterococcus faecalis [8] = assay: Antibacterial activity against vancomycin-susceptible Enterococcus faecalis NR 31887 assessed as inhibition of bacterial growth incubated for 18 to 24 hrs by broth microdilution assay; assay type: functional; conditions: time 18-24 hrs; outline: as §2
Staphylococcus aureus [9] = assay: Antibacterial activity against Staphylococcus aureus ATCC 29213 assessed as reduction in bacterial growth; assay type: functional; outline: as §2
Enterococcus faecalis [10] = assay: Antibacterial activity against vancomycin-susceptible Enterococcus faecalis NR 31886 assessed as inhibition of bacterial growth incubated for 18 to 24 hrs by broth microdilution assay; assay type: functional; conditions: time 18-24 hrs; outline: as §2
[11] = Selectivity index, ratio of CC50 for cytotoxicity against african green monkey Vero cells assessed as reduction in cell viability to MIC for antibacterial activity against Staphylococcus aureus ATCC 29213 assessed as reduction in bacterial growth; assay type: toxicity, cell-based; conditions: read-out: Selectivity Index
Staphylococcus aureus [12] = assay: Antibacterial activity against methicilin-resistant Staphylococcus aureus NRS 186 assessed as reduction in bacterial growth; assay type: functional; outline: as §1
Pseudomonas aeruginosa = assay: Antibacterial activity against Pseudomonas aeruginosa ATCC 27853 assessed as reduction in bacterial growth; assay type: functional; outline: as §2
Staphylococcus aureus [13] = assay: Antibacterial activity against methicilin-resistant Staphylococcus aureus NRS 100 assessed as reduction in bacterial growth; assay type: functional; outline: as §1
Staphylococcus aureus [14] = assay: Antibacterial activity against methicilin-resistant Staphylococcus aureus NRS 194 assessed as reduction in bacterial growth; assay type: functional; outline: as §1
Escherichia coli = assay: Antibacterial activity against Escherichia coli ATCC 25922 assessed as reduction in bacterial growth; assay type: functional; outline: as §2
Enterococcus faecalis [15] = assay: Antibacterial activity against vancomycin-susceptible Enterococcus faecalis NR 31884 assessed as inhibition of bacterial growth incubated for 18 to 24 hrs by broth microdilution assay; assay type: functional; conditions: time 18-24 hrs; outline: as §2
Staphylococcus aureus [16] = assay: Antibacterial activity against vancomycin-resistant Staphylococcus aureus VRS 1 assessed as reduction in bacterial growth; assay type: functional; outline: as §1
Staphylococcus aureus [17] = assay: Antibacterial activity against methicilin-resistant Staphylococcus aureus NRS 192 assessed as reduction in bacterial growth; assay type: functional; outline: as §1
Staphylococcus aureus [18] = assay: Antibacterial activity against vancomycin-resistant Staphylococcus aureus VRS 12 assessed as reduction in bacterial growth; assay type: functional; outline: as §1
Staphylococcus aureus [19] = assay: Antibacterial activity against methicilin-resistant Staphylococcus aureus NRS 129 assessed as reduction in bacterial growth; assay type: functional; outline: as §1
[20] = Cytotoxicity against african green monkey Vero cells assessed as reduction in cell viability incubated for 72 hrs by MTT assay; assay type: toxicity, cell-based; conditions: chlorocebus sabaeus
Outline: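 Vero (ATCC CCL-81) cells seeded at ~10^3 per well, 37 °C, 5% CO2. After 24 h, compound added at 100–12.5 μg/mL for 72 h. MTT then given for 4 h at 37 °C, formazan dissolved in DMSO, absorbance read at 540 nm. CC50 taken as the concentration giving 50% viability loss; doxorubicin as positive control; triplicate.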

Klebsiella pneumoniae = assay: Antibacterial activity against Klebsiella pneumoniae BAA-1705 assessed as reduction in bacterial growth; assay type: functional; outline: as §2
Enterococcus faecalis [21] = assay: Antibacterial activity against vancomycin-susceptible Enterococcus faecalis NR 31885 assessed as inhibition of bacterial growth incubated for 18 to 24 hrs by broth microdilution assay; assay type: functional; conditions: time 18-24 hrs; outline: as §2
Staphylococcus aureus [22] = assay: Antibacterial activity against methicilin-resistant Staphylococcus aureus NRS 191 assessed as reduction in bacterial growth; assay type: functional; outline: as §1
Enterococcus faecium [23] = assay: Antibacterial activity against vancomycin-resistant Enterococcus faecium NR 31909 assessed as inhibition of bacterial growth
Acinetobacter baumannii = assay: Antibacterial activity against Acinetobacter baumannii BAA-1605 assessed as reduction in bacterial growth; assay type: functional; outline: as §2
Staphylococcus aureus [24] = assay: Antibacterial activity against methicilin-resistant Staphylococcus aureus NRS 198 assessed as reduction in bacterial growth; assay type: functional; outline: as §1

Structure (SMILES): O=C1N/C(=N\c2nc3ccccc3o2)S/C1=C\c1cc(Br)ccc1O
- MIC (Staphylococcus aureus [1]): 1 µg/mL (≈ 2.4 µM)
- MIC (Staphylococcus aureus [2]): 1 µg/mL (≈ 2.4 µM)
- MIC (Enterococcus faecalis [3]): 4 µg/mL (≈ 9.61 µM)
- MIC (Staphylococcus aureus [4]): 1 µg/mL (≈ 2.4 µM)
- MIC (Enterococcus faecium [5]): 0.125 µg/mL (≈ 0.3 µM)
- MIC (Enterococcus faecium [6]): 1 µg/mL (≈ 2.4 µM)
- Activity (Staphylococcus aureus [7]): Dose-Dependent Effect
- MIC (Enterococcus faecalis [8]): 2 µg/mL (≈ 4.8 µM)
- MIC (Staphylococcus aureus [9]): 1 µg/mL (≈ 2.4 µM)
- MIC (Enterococcus faecalis [10]): 4 µg/mL (≈ 9.61 µM)
- selectivity ratio [11]: > 20
- MIC (Staphylococcus aureus [12]): 0.5 µg/mL (≈ 1.2 µM)
- MIC (Pseudomonas aeruginosa): > 64 µg/mL
- MIC (Staphylococcus aureus [13]): 0.5 µg/mL (≈ 1.2 µM)
- MIC (Staphylococcus aureus [14]): 1 µg/mL (≈ 2.4 µM)
- MIC (Escherichia coli): > 64 µg/mL
- MIC (Enterococcus faecalis [15]): 4 µg/mL (≈ 9.61 µM)
- MIC (Staphylococcus aureus [16]): 1 µg/mL (≈ 2.4 µM)
- MIC (Staphylococcus aureus [17]): 1 µg/mL (≈ 2.4 µM)
- MIC (Staphylococcus aureus [18]): 0.5 µg/mL (≈ 1.2 µM)
- MIC (Staphylococcus aureus [19]): 0.5 µg/mL (≈ 1.2 µM)
- CC50 at 72 h [20]: > 20 µg/mL
- MIC (Klebsiella pneumoniae): > 64 µg/mL
- MIC (Enterococcus faecalis [21]): 4 µg/mL (≈ 9.61 µM)
- MIC (Staphylococcus aureus [22]): 0.5 µg/mL (≈ 1.2 µM)
- MIC (Enterococcus faecium [23]): 0.125 µg/mL (≈ 0.3 µM)
- MIC (Acinetobacter baumannii): > 64 µg/mL
- MIC (Staphylococcus aureus [24]): 1 µg/mL (≈ 2.4 µM)

Reference: ChEMBL document CHEMBL5329174, “Discovery of benzoxazole-thiazolidinone hybrids as promising antibacterial agents against Staphylococcus aureus and Enterococcus species” (RSC Med Chem, 2023)
